INS-1E rescue: preserves ATP levels in cytokine-treated INS-1E cells; INS-1E cytokine-induced death, ATP luminescence, 48 h; normalised: neutral wells 0, positive control 100; protection from cytokine-induced ATP loss, % at 10 µM; actives 0.1% (n = 20,000); AID 488910;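 active means mean replicate protection from cytokine-induced ATP loss at least 50% and at least 75% of replicates each reaching 50%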
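Assay system – rat INS-1E insulinoma cell line · Quantity – 8000 cells per well · Buffer or medium – RPMI without phenol red, 5% FBS · Schedule – 48 h co-treatment, 10 min post-lysis read · Technique – luminescent ATP assay (CellTiter-Glo)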
YB-1 expression: YB-1 expression inhibition. U2OS, qRT-PCR YB-1 vs CDIP delta delta Cp, 16 h; active compounds read high; zero = DMSO, each unit about twofold. delta delta Cp (YB-1 minus CDIP) (no concentration beside the values). actives 0.37% (n = 30,000);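 active means delta delta Cp rounded down to an integer at or above 3, about 3 SD of DMSO wells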;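 further: higher means less YB-1 transcript or more CDIP transcript relative to DMSO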
T cruzi intra: intracellular Trypanosoma cruzi inhibition | intracellular Trypanosoma cruzi in host cells, plate reader | activity score (inhibition), % at 5.01 µM | actives 4.9% (n = 22,000) | AID 651903; in the data active means activity score above about 55%;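 further: parasites and compound incubated about four days before reading; 0% = median of neutral control wells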
Starred values were filed as active, the others as inactive; · = no result shown. This excerpt belongs to a sample that is enriched for hits.

SMILES | INS-1E rescue | YB-1 expression | T cruzi intra
C[C@H]1CN([C@@H](C)CO)C(=O)c2cccc(NC(=O)c3ccncc3)c2O[C@H]1CN(C)C(=O)Nc1ccc(C(F)(F)F)cc1 | 8 | 0.15 | 86*
C[C@H](CO)N1C[C@H](C)[C@H](CN(C)S(=O)(=O)c2ccc(F)cc2)Oc2ncc(-c3cc4ccccc4o3)cc2C1=O | · | 0.18 | 52
COc1ccc(NC(=O)Nc2ccc3c(c2)CC(=O)N([C@H](C)CO)C[C@@H](C)[C@@H](CN(C)Cc2ccc(Cl)c(Cl)c2)O3)cc1 | -53 | 0.057 | 74*
C[C@H](CO)N1C[C@H](C)[C@@H](CN(C)S(=O)(=O)c2ccc(F)cc2)Oc2ccc(NS(=O)(=O)c3ccc(F)cc3)cc2C1=O | · | -0.49 | -3
COc1ccc(NC(=O)Nc2ccc3c(c2)CC(=O)N([C@H](C)CO)C[C@@H](C)[C@H](CN(C)C(=O)Nc2ccc4c(c2)OCO4)O3)cc1 | 13 | -0.65 | -6
Cc1noc(C)c1S(=O)(=O)Nc1ccc2c(c1)C(=O)N([C@H](C)CO)C[C@H](C)[C@@H](CN(C)Cc1ccc(C(=O)Nc3ccccc3N)cc1)O2 | -14 | 0.6 | 68*
O=C(/C=C/c1ccc(O)cc1)NCC(O)c1ccc(O)cc1 (stereo not given) | · | 0.051 | ·
C[C@H](CO)N1C[C@H](C)[C@H](CN(C)Cc2ccc(C(F)(F)F)cc2)Oc2ccc(NC(=O)Nc3ccccc3)cc2CC1=O | -15 | -0.1 | 26
C[C@@H]1CN([C@H](C)CO)C(=O)c2cc(NS(=O)(=O)c3ccc(F)cc3)ccc2O[C@@H]1CN(C)Cc1ccc(Oc2ccccc2)cc1 | -42 | 0.064 | -11
C[C@@H]1CCCCO[C@@H](CN(C)Cc2ccc(C(=O)Nc3ccccc3N)cc2)[C@@H](C)CN([C@H](C)CO)C(=O)c2cc(NS(=O)(=O)c3cccs3)ccc2O1 | -9 | -0.16 | 62*
C[C@@H]1CN([C@H](C)CO)C(=O)c2cccc(NC(=O)c3nc4ccccc4s3)c2O[C@@H]1CN(C)C(=O)Nc1cccc2ccccc12 | -6 | -0.25 | 2
O=C(CCCCCCC(=O)Nc1ccccc1O)N/N=C/c1ccc(OCCO)cc1 | -13 | -0.66 | -3
O=C1NC(=O)C(Cc2ccccc2)N1 (stereo not given) | · | -0.9 | ·
COC1=CC(=O)OC(CCc2ccc(OC)c(OC)c2)C1 (stereo not given) | · | -0.066 | ·
Cc1ccc(S(=O)(=O)N(C)C[C@@H]2Oc3ccc(NC(=O)Nc4c(C)noc4C)cc3C(=O)N([C@H](C)CO)C[C@@H]2C)cc1 | · | 0.3 | -10
C[C@@H]1CN([C@@H](C)CO)C(=O)c2cccc(NC(=O)Nc3ccc(C(F)(F)F)cc3)c2O[C@@H]1CN(C)Cc1ccc(C(=O)Nc2ccccc2N)cc1 | -16 | -1 | 78*
Cc1ccc(S(=O)(=O)N(C)C[C@@H]2Oc3ccc(NC(=O)Nc4ccc5c(c4)OCO5)cc3CC(=O)N([C@H](C)CO)C[C@@H]2C)cc1 | -3 | 0.22 | 10
C[C@H](CO)N1C[C@H](C)[C@@H](CN(C)Cc2ccc(C(=O)O)cc2)Oc2c(NC(=O)Nc3ccc(C(F)(F)F)cc3)cccc2C1=O | 6 | -0.19 | -12
C[C@H](CO)N1C[C@H](C)[C@H](CN(C)C(=O)Nc2cccc3ccccc23)Oc2ncc(-c3ccc(F)cc3)cc2C1=O | -3 | 0.34 | 33
O=C1C=CC(O)(/C=C/C(=O)OC[C@H]2O[C@@H](Oc3ccc(O)cc3)[C@H](O)[C@@H](OC(=O)/C=C/C3(O)C=CC(=O)C=C3)[C@@H]2O)C=C1 | · | 0.08 | ·
C[C@H]1CN([C@@H](C)CO)C(=O)Cc2cc(NC(=O)Nc3ccc(F)cc3)ccc2O[C@H]1CN(C)CC1CCCCC1 | -3 | 0.00081 | -5
Cc1ccc(S(=O)(=O)Nc2ccc3c(c2)C(=O)N([C@H](C)CO)C[C@H](C)[C@H](CN(C)Cc2ccc(C(F)(F)F)cc2)OCCCC[C@@H](C)O3)cc1 | -36 | 0.19 | 66*
C[C@@H]1CCCCO[C@H](CN(C)C)[C@@H](C)CN([C@H](C)CO)C(=O)c2cc(NC(=O)Nc3ccc(C(F)(F)F)cc3)ccc2O1 | -7 | 0.26 | -22
COc1ccc(S(=O)(=O)Nc2ccc3c(c2)C(=O)N([C@@H](C)CO)C[C@@H](C)[C@H](CN(C)S(=O)(=O)c2ccc(F)cc2)O3)cc1 | -1 | 0.1 | 4

Screening results (PubChem BioAssay)
